Here are results for 6 molecules from ChEMBL document CHEMBL1125713, “Synthesis and antiarrhythmic activity of cis-2,6-dimethyl-alpha,alpha-diaryl-1-piperidinebutanols” (1991).

For assay [1], the system named is Canis familiaris. The assay is described as follows: Compound was evaluated for the heart rate effect in normal dogs at a dose of 5 mg/kg, administered intravenously and value noted at 1h. The format is functional, Canis lupus familiaris. To be noted: route intravenous. Put shortly:
(§1)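 Conscious normal dogs, trained and sling-restrained, received the same iv dosing: 5 mg/kg infused over 5 min. Heart rate came from continuous limb lead II ECG at control, end of dose, 20 min and 1 h. Values are mean ± SD for two dogs.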

The subject of assay [2] is Canis familiaris. The assay is described as follows: Antiarrhythmic effect in coronary artery ligated dogs model at a dose of 5 mg/kg, administered intravenously and value noted at 20 min. To be noted: route intravenous. The class given is functional, Canis lupus familiaris, Heart. Put shortly:
(§2)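 Coronary-ligated dogs with ventricular arrhythmias. Dosing was 5 mg/kg in 10–20 mL isotonic saline, given as an iv infusion over 5 min. Limb lead II ECG was monitored continuously for up to 6 h. Percent normal sinus beats was scored at control, end of dose, 20 min and 1 h. Values are mean ± SEM for three or more animals, mean ± SD for two.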

Assay [3] deals with Canis familiaris. The assay is described as follows: Antiarrhythmic effect in coronary artery ligated dogs model at a dose of 5 mg/kg, value noted at end dose. The format is functional, Canis lupus familiaris, Heart. In outline:
as §2

Assay [4] deals with Canis familiaris. The assay is described as follows: Compound was evaluated for the heart rate effect in normal dogs at a dose of 5 mg/kg, administered intravenously and value noted at end dose. Conditions: route intravenous. The class given is functional, Canis lupus familiaris. In outline:
as §1

The subject of assay [5] is Canis familiaris. The assay is described as follows: Antiarrhythmic effect in coronary artery ligated dog model at a dose of 5 mg/kg, administered intravenously and value noted at 1 hr. To be noted: route intravenous. The class given is functional, Canis lupus familiaris, Heart. Put shortly:
as §2

The species named for assay [6] is Canis familiaris. The assay is described as follows: Compound was evaluated for the activity rating. The format is functional, Canis lupus familiaris. In outline:
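In ligated dogs given 5 mg/kg iv over 5 min, group % normal beats was plotted at end of dose, 20 min and 1 h. The area under this curve minus the control area was divided by the same area for an ideal response (100% normal beats for the whole hour), then multiplied by 100.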

Assay [7] relates to Canis familiaris. The assay is described as follows: Compound was evaluated for the heart rate effect in normal dogs at a dose of 5 mg/kg, administered intravenously and value noted at 20 min. The class given is functional, Canis lupus familiaris. To be noted: route intravenous. Put shortly: as §1
The species entered for assay [8] is Canis familiaris. The assay is described as follows: Compound was evaluated for the duration of sustained effect; 0.5-2. The format is functional, Canis lupus familiaris. Put shortly: (§3)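 Normal dogs received 5 mg/kg iv over 5 min, with heart rate tracked by continuous ECG. Dogs above 140 beats/min were followed until the rate fell to 140. The sustained effect was rated long (>2 h), moderate (0.5–2 h) or short (<0.5 h).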

For assay [9], the species on record is Canis familiaris. The assay is described as follows: Compound was evaluated for the degree of tachycardia; 160-199. The class given is functional, Canis lupus familiaris. In outline:
(§4)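 Conscious normal dogs received 5 mg/kg iv over 5 min, with heart rate from limb lead II ECG. Tachycardia was graded as severe (≥200 beats/min), moderate (160–199), slight (<160 after a rise of ≥20) or none (change <20 beats/min).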

The species named for assay [10] is Canis familiaris. The assay is described as follows: Compound was evaluated for the degree of tachycardia. The class given is functional, Canis lupus familiaris. Put shortly: as §4
For assay [11], the species on record is Canis familiaris. The assay is described as follows: Compound was evaluated for the duration of sustained effect. The class given is functional, Canis lupus familiaris. Put shortly: as §3
The species entered for assay [12] is Canis familiaris. The assay is described as follows: Compound was evaluated for the degree of tachycardia 160-199. The format is functional, Canis lupus familiaris. In outline:
as §4

Assay [13] is filed under the species Canis familiaris. The assay is described as follows: Compound was evaluated for the degree of tachycardia. The class given is functional, Canis lupus familiaris. Put shortly:
as §4

As to `CC1CCCC(C)N1CCCCC(O)(c1ccccc1)c1ccccc1` (stereo not drawn), the Heart rate with Canis familiaris [1] stood at 140 beats min-1; in the assay on Canis familiaris [4] it was 137 beats min-1; in the assay with Canis familiaris [7], 139 beats min-1. The Normal beats is recorded as 84% in the assay on Canis familiaris [2], 99% with Canis familiaris [3] and 51% with Canis familiaris [5]. Besides, the Activity rating in the assay filed under Canis familiaris [6] is given as 72. Besides, in the assay filed under Canis familiaris [8], the Duration was determined as 0.5 h.
Consider `CC1CCCC(C)N1CCCC(O)(c1ccccc1)C1CCCCC1.Cl` (stereo not drawn), for which the Heart rate was 121 beats min-1 in the assay on Canis familiaris [1], 176 beats min-1 in the assay on Canis familiaris [4], 152 beats min-1 with Canis familiaris [7] and 160 beats min-1 in the assay filed under Canis familiaris [9]. The Normal beats with Canis familiaris [2] came out at 65%; in the assay on Canis familiaris [3], 98%; in the assay with Canis familiaris [5] it was 68%. Moreover, the Activity rating in the assay filed under Canis familiaris [6] was found to be 66. In the assay listed under Canis familiaris [8], the Duration came to 0.5 h.
With `CC1CCCC(C)N1CCCC(c1ccccc1)c1ccccc1.Cl` (stereo not drawn), the Beats/min is recorded as 179 in the assay on Canis familiaris [1], “>=200” in the assay filed under Canis familiaris [10], 255 with Canis familiaris [4] and 218 in the assay with Canis familiaris [7]. Further, the figures for the Normal beats in the assay on Canis familiaris [2], with Canis familiaris [3] and in the assay with Canis familiaris [5] were 97%, 95% and 92%, respectively. The Activity rating in the assay filed under Canis familiaris [6] was found to be 94. Besides, the Duration in the assay filed under Canis familiaris [11] was >2 h.
Regarding `CC1CCCC(C)N1CCCC(C(N)=O)(c1ccccc1)c1ccccn1` (stereo not drawn), the Heart rate with Canis familiaris [1] came to 129 beats min-1; in the assay with Canis familiaris [4] it was 197 beats min-1; with Canis familiaris [7], 145 beats min-1; in the assay filed under Canis familiaris [9], 160 beats min-1. For the same molecule, the Normal beats with Canis familiaris [2] is 87%; in the assay on Canis familiaris [3], 96%; with Canis familiaris [5], 62%. For the same molecule, the Activity rating in the assay listed under Canis familiaris [6] was determined as 80. This molecule also yielded a Duration in the assay listed under Canis familiaris [8] of 0.5 h.
With `CC1CCCC(C)N1CCCC(C#N)(c1ccccc1)c1ccccc1.Cl` (stereo not drawn), the Heart rate in the assay on Canis familiaris [1] was found to be 137 beats min-1; with Canis familiaris [4], 168 beats min-1; in the assay filed under Canis familiaris [12], 160 beats min-1; in the assay on Canis familiaris [7], 147 beats min-1. Further, the Normal beats was found to be 88% in the assay with Canis familiaris [2], 90% with Canis familiaris [3] and 65% in the assay on Canis familiaris [5]. In addition, the Activity rating in the assay listed under Canis familiaris [6] amounted to 82. Moreover, the Duration in the assay listed under Canis familiaris [11] was >2 h.
In the case of `CC1CCCC(C)N1CCCC(C(N)=O)(c1ccccc1)c1ccccc1.Cl` (stereo not drawn), the Heart rate with Canis familiaris [1] is given as 215 beats min-1; in the assay on Canis familiaris [4], 235 beats min-1; in the assay on Canis familiaris [7], 223 beats min-1; in the assay listed under Canis familiaris [13], >200 beats min-1. The Normal beats in the assay with Canis familiaris [2] is 90%; in the assay with Canis familiaris [3] it was 98%; in the assay on Canis familiaris [5], 94%. The Activity rating in the assay listed under Canis familiaris [6] is reported as 91. Further, in the assay listed under Canis familiaris [11], the Duration was >2 h.
